Experimental data published in ChEMBL document CHEMBL1799948, “Side chain SAR of bicyclic β-lactamase inhibitors (BLIs). 2. N-Alkylated and open chain analogs of MK-8712” (Bioorg Med Chem Lett, 2011).
pIC50: −log10 of the molar value.

Experiments:
[1] = biological target: Beta-lactamase (Pseudomonas aeruginosa (strain ATCC 15692 / PAO1 / 1C / PRS 101 / LMG12228), UniProt P24735); experiment: Inhibition of Pseudomonas aeruginosa CL5701 AmpC by spectrophotometric assay
Method in brief: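 AmpC from Pseudomonas aeruginosa, in 100 mM KH₂PO₄ buffer pH 7 with 0.005% BSA. Inhibitor serially diluted from DMSO and preincubated with enzyme 40 min at room temperature. Nitrocefin then added for a further 40 min. Quenched with 2.5 N acetic acid, absorbance read at 492 nm. IC₅₀ taken from semi-log plots of inhibition versus inhibitor concentration.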

[2] = biological target: Beta-lactamase (Pseudomonas aeruginosa (strain ATCC 15692 / PAO1 / 1C / PRS 101 / LMG12228)) (UniProt P24735); experiment: Inhibition of AmpC in Pseudomonas aeruginosa CL5701 assessed as concentration required to reduce the imipenen MIC from 32 ug/ml to 4 ug/ml by in vitro synergy assay
Sequence of Beta-lactamase (Pseudomonas aeruginosa (strain ATCC 15692 / PAO1 / 1C / PRS 101 / LMG12228)) (P24735 27-397 limits assumed): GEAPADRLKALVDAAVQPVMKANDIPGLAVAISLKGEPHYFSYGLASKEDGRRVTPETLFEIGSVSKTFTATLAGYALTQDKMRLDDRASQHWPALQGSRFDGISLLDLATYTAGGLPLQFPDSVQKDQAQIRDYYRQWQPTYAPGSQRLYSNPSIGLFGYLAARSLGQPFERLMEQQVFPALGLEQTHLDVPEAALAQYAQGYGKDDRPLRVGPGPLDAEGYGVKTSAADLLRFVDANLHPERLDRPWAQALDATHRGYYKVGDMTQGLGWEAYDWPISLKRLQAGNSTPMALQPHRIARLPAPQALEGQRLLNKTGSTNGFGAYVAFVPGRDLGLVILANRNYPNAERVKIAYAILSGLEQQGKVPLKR

Sequence of Beta-lactamase (P24735 whole entry): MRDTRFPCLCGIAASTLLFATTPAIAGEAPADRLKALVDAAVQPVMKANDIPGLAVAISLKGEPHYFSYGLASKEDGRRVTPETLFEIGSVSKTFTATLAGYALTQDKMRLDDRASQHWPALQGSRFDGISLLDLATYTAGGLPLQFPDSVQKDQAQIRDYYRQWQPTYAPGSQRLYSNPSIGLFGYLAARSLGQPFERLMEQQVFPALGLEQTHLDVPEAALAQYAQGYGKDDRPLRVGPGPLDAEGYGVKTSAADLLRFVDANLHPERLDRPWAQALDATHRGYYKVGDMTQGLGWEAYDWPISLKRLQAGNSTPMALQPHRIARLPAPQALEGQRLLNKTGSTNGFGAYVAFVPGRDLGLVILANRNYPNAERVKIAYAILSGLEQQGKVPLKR

SMILES	pIC50 [1]	Activity [2]
CNCCCNC(=O)N1CC[C@@H]2[C@H]1C(=O)N2S(=O)(=O)O	5.28	50 µM
CN(C)CCCNC(=O)N1CC[C@@H]2[C@H]1C(=O)N2S(=O)(=O)O	5.68	25 µM
CC(C)NC(=O)N1CC[C@@H]2[C@H]1C(=O)N2S(=O)(=O)O	5.74	> 100 µM
O=C(N[C@H]1CCCN(CCCO)CC1)N1CC[C@@H]2[C@H]1C(=O)N2S(=O)(=O)O	5.96	50 µM
CNCCCCNC(=O)N1CC[C@@H]2[C@H]1C(=O)N2S(=O)(=O)O	5.46	25 µM
CN(C)CCCCCNC(=O)N1CC[C@@H]2[C@H]1C(=O)N2S(=O)(=O)O	5.72	100 µM
NCCN1CCC[C@H](NC(=O)N2CC[C@@H]3[C@H]2C(=O)N3S(=O)(=O)O)CC1	6.22	25 µM
O=C(N[C@H]1CCCN(CCO)CC1)N1CC[C@@H]2[C@H]1C(=O)N2S(=O)(=O)O	6.05	25 µM
CN1CCC[C@H](NC(=O)N2CC[C@@H]3[C@H]2C(=O)N3S(=O)(=O)O)CC1	5.59	25 µM
O=C1[C@H]2NCC[C@H]2N1S(=O)(=O)O	< 3.60	> 100 µM
CN(C)CCCCNC(=O)N1CC[C@@H]2[C@H]1C(=O)N2S(=O)(=O)O	5.80	25 µM
CN(C)CCN1CCC[C@H](NC(=O)N2CC[C@@H]3[C@H]2C(=O)N3S(=O)(=O)O)CC1	6.05	100 µM
NC(=O)N1CC[C@@H]2[C@H]1C(=O)N2S(=O)(=O)O	4.80	> 100 µM
C[N+]1(C)CCC[C@H](NC(=O)N2CC[C@@H]3[C@H]2C(=O)N3S(=O)(=O)[O-])CC1	5.82	50 µM
